From ChEMBL document CHEMBL1649299, “Eradication of intracellular Salmonella enterica serovar Typhimurium with a small-molecule, host cell-directed agent” (Antimicrob Agents Chemother, 2009)
The source made the active and inactive calls.

What was measured:
Salmonella typhimurium [1] = test: Antimicrobial activity against Salmonella enterica serovar Typhimurium ATCC 14028 infected in mouse RAW264.7 cells assessed as reduction of bacterial survival at 1 uM after 2 hrs relative to control; assay type: functional, Salmonella enterica subsp. enterica serovar Typhimurium
In short: (§1)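 RAW264.7 cells were seeded at 5.0 × 10^5 cells/well for 12–16 h. Log-phase bacteria (1:33 subculture, 3 h in LB, 37°C) were added at MOI 25 for 30 min. Extracellular bacteria were killed with 100 μg/ml gentamicin for 1 h, then washed off. Cells were treated in medium with 10% FBS and 10 μg/ml gentamicin (DMSO 0.1% final) and lysed with 0.1% Triton X-100. CFU were counted on LB agar after 16 h at 37°C.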

Salmonella typhimurium [2] = test: Antimicrobial activity against Salmonella enterica serovar Typhimurium ATCC 14028 infected in mouse RAW264.7 cells assessed as reduction in bacterial load at 1 uM after 8 hrs by immunofluorescent staining; assay type: functional, Salmonella enterica subsp. enterica serovar Typhimurium; set-up: scale not given: the % may be the effect or the level left
In short: (§2)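 RAW264.7 cells were fixed in 4% formaldehyde for 20 min at 25°C, permeabilized with 0.5% Triton X-100, and blocked overnight in 3% BSA. Staining used primary antibody (anti-LC3 for autophagosomes) for 1 h, then fluorescent secondary antibody for 1 h, with DAPI for nuclei. Slides were read by wide-field or confocal microscopy. For colocalization, only bacteria in direct contact with autophagosomes in 3-D confocal images were scored. Giant puncta were defined as ≥1 μm.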

Salmonella typhimurium [3] = test: Antimicrobial activity against Salmonella enterica serovar Typhimurium ATCC 14028 infected in mouse RAW264.7 cells assessed as inhibition of intracellular bacterial growth at 1 uM after 4 hrs; assay type: functional, organism-based, Salmonella enterica subsp. enterica serovar Typhimurium; in short: as §1
Salmonella typhimurium [4] = test: Antimicrobial activity against Salmonella enterica serovar Typhimurium ATCC 14028 infected in mouse RAW264.7 cells assessed as inhibition of intracellular bacterial growth at 1 uM after 8 hrs; assay type: functional, Salmonella enterica subsp. enterica serovar Typhimurium; set-up: scale not given: the % may be the effect or the level left; in short: as §1
Salmonella typhimurium [5] = test: Antimicrobial activity against Salmonella enterica serovar Typhimurium ATCC 14028 infected in mouse RAW264.7 cells assessed as inhibition of intracellular bacterial growth after 8 hrs; assay type: functional, organism-based, Salmonella enterica subsp. enterica serovar Typhimurium; conditions: ATCC 14028, RAW264.7, 8 h; in short: as §1
RAW264.7 [6] = test: Cytotoxicity against Salmonella enterica serovar Typhimurium ATCC 14028 infected in mouse RAW264.7 cells assessed as cell viability at 1 uM after 24 hrs by MTT assay; assay type: cell-based; conditions: raw264.7, 24 h
Salmonella typhimurium [7] = test: Antimicrobial activity against Salmonella enterica serovar Typhimurium ATCC 14028 infected in mouse J774.1 cells; assay type: functional, organism-based; conditions: Salmonella enterica subsp. enterica serovar Typhimurium
In short: (§3)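 Macrophages were seeded at 5.0 × 10^5 cells/well for 12–16 h; THP-1 cells were first differentiated with 20 nM TPA for 48 h. Bacteria were subcultured 3 h in LB and added at MOI 25 for 30 min. Cells then received 100 μg/ml gentamicin for 1 h and were washed. Treatment was in medium with 10% FBS and 10 μg/ml gentamicin. Survivors were released with 0.1% Triton X-100 and counted as CFU on LB agar after 16 h at 37°C.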

Salmonella typhimurium [8] = test: Antimicrobial activity against Salmonella enterica serovar Typhimurium ATCC 14028 infected in human TPA-differentiated THP1 cells; assay type: functional, organism-based; conditions: Salmonella enterica subsp. enterica serovar Typhimurium, THP-1; in short: as §3
Salmonella typhimurium [9] = test: Antimicrobial activity against Salmonella enterica serovar Typhimurium ATCC 14028 at 1 to 5 uM after 480 mins; assay type: functional, organism-based; conditions: Salmonella enterica subsp. enterica serovar Typhimurium
Salmonella typhimurium [10] = test: Antimicrobial activity against Salmonella enterica serovar Typhimurium ATCC 14028 infected in mouse RAW264.7 cells assessed as reduction of bacterial count at 1 uM pretreated 30 mins before infection measured after 1 hr; assay type: functional, organism-based; conditions: Salmonella enterica subsp. enterica serovar Typhimurium
In short: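 Bacteria were pre-exposed to vehicle (DMSO) or 1 μM drug in culture medium for 30 min. They were then used to infect RAW264.7 cells at MOI 25 for 30 min, followed by 100 μg/ml gentamicin for 1 h and PBS washes. Intracellular bacteria were counted as CFU 1 h later after Triton X-100 lysis.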

Salmonella typhimurium [11] = test: Antimicrobial activity against Salmonella enterica serovar Typhimurium ATCC 14028 infected in mouse RAW264.7 cells assessed as inhibition of intracellular bacterial growth at 1 uM after 4 hrs in presence of vacuolar ATPase inhibitor bafilomycin A1; assay type: functional, organism-based; conditions: Salmonella enterica subsp. enterica serovar Typhimurium; in short: as §3
Salmonella typhimurium [12] = test: Antimicrobial activity against Salmonella enterica serovar Typhimurium ATCC 14028 infected in mouse RAW264.7 cells assessed as inhibition of intracellular bacterial growth at 1 uM after 8 to 24 hrs in presence of gentamicin; assay type: functional, organism-based; conditions: Salmonella enterica subsp. enterica serovar Typhimurium; in short: as §3
Salmonella typhimurium [13] = test: Antimicrobial activity against Salmonella enterica serovar Typhimurium ATCC 14028 infected in mouse RAW264.7 cells transfected with shRNA assessed as reduction of Beclin-1 expression at 1 uM after 2 hrs by immunoblotting relative to control; assay type: functional, Salmonella enterica subsp. enterica serovar Typhimurium; set-up: scale not given: the % may be the effect or the level left
In short: (§4)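 Beclin-1 or Atg7 shRNA plasmids, with GFP shRNA as control, were nucleofected into RAW264.7 cells (2 × 10^6 cells, 2 μg DNA). Stable clones were selected with 2 μg/ml puromycin and kept in 1 μg/ml. Knockdown was measured by immunoblotting.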

Salmonella typhimurium [14] = test: Antimicrobial activity against Salmonella enterica serovar Typhimurium ATCC 14028 infected in mouse RAW264.7 cells transfected with shRNA assessed as reduction of Atg7 expression at 1 uM after 2 hrs by immunoblotting relative to control; assay type: functional, Salmonella enterica subsp. enterica serovar Typhimurium; set-up: scale not given: the % may be the effect or the level left; in short: as §4
[15] = molecular target: RAC-alpha serine/threonine-protein kinase (Mus musculus) (UniProt P31750); test: Inhibition of Akt phosphorylation in mouse RAW264.7 cells infected with Salmonella enterica serovar Typhimurium ATCC 14028 assessed as decrease of p-473Ser-Akt level after 8 hrs by Western blotting; assay type: cell-based
Chain of RAC-alpha serine/threonine-protein kinase (Mus musculus) (P31750 whole entry): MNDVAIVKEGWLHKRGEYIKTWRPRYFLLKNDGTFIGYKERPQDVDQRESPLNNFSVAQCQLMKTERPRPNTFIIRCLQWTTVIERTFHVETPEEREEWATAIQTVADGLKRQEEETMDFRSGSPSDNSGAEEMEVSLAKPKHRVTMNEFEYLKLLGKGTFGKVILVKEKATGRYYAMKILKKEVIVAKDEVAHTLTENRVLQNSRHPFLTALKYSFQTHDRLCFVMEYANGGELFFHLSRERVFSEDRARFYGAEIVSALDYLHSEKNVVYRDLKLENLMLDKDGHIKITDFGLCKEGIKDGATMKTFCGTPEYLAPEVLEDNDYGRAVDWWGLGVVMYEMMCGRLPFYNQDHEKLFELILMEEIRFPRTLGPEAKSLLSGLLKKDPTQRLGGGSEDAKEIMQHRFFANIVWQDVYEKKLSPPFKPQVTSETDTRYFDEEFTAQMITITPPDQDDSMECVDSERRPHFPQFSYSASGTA
In short: (§5)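 Infected RAW264.7 cells were treated for 8 h and then lysed in M-PER on ice. Lysates (25 μg/lane) were run on SDS gels and transferred to nitrocellulose. Membranes were blocked with 3% skim milk in TBS, incubated with primary antibody for 12 h at 4°C and then HRP secondary, and detected by enhanced chemiluminescence.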

[16] = molecular target: RAC-alpha serine/threonine-protein kinase (Mus musculus) (UniProt P31750); test: Inhibition of Akt phosphorylation in mouse RAW264.7 cells infected with Salmonella enterica serovar Typhimurium ATCC 14028 assessed as decrease of p-308Thr-Akt level after 8 hrs by Western blotting; assay type: cell-based; in short: as §5
[17] = molecular target: RAC-alpha serine/threonine-protein kinase (Mus musculus) (UniProt P31750); test: Inhibition of Akt phosphorylation in mouse RAW264.7 cells infected with Salmonella enterica serovar Typhimurium ATCC 14028 assessed as decrease of phosphorylated GSK3-beta level at 1 uM after 8 hrs by Western blotting; assay type: cell-based; in short: as §5
Salmonella typhimurium [18] = test: Antimicrobial activity against Salmonella enterica serovar Typhimurium ATCC 14028 infected in mouse RAW264.7 cells transfected with HA-tagged CA-Akt1 assessed as inhibition of intracellular bacterial survival at 1 uM after 2 hrs; assay type: functional, organism-based; conditions: Salmonella enterica subsp. enterica serovar Typhimurium; in short: as §3
Salmonella typhimurium [19] = test: Antimicrobial activity against Salmonella enterica serovar Typhimurium ATCC 14028 infected in mouse RAW264.7 cells transfected with HA-tagged CA-Akt1 assessed as inhibition of intracellular bacterial survival at 1 uM after 8 hrs; assay type: functional, organism-based; conditions: Salmonella enterica subsp. enterica serovar Typhimurium; in short: as §3
Salmonella typhimurium [20] = test: Antimicrobial activity against Salmonella enterica serovar Typhimurium ATCC 14028 infected in BALB/c mouse assessed as reduction of liver bacterial load at 2.5 mg/kg, administered intragastrically after 24 hrs of post infection qd for 4 days measured on day 5 relative to control; assay type: functional, Salmonella enterica subsp. enterica serovar Typhimurium; set-up: scale not given: the % may be the effect or the level left; conditions: route intragastric
In short: (§6)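 Female BALB/c mice, 8–10 weeks old, were infected by intragastric gavage with an overnight culture at 10^5 organisms in 0.1 ml PBS (50% lethal dose). Starting 24 h post-infection, drug in 0.5% methylcellulose–0.1% Tween 80 in water was given by gavage once daily for 4 days at 1, 2.5 or 5 mg/kg, 7–9 mice per group. On day 5 post-infection, liver and spleen were homogenized in 10 ml cold PBS and plated on LB agar to count CFU.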

Salmonella typhimurium [21] = test: Antimicrobial activity against Salmonella enterica serovar Typhimurium ATCC 14028 infected in BALB/c mouse assessed as reduction of liver bacterial load at 5 mg/kg, administered intragastrically after 24 hrs of post infection qd for 4 days measured on day 5 relative to control; assay type: functional, Salmonella enterica subsp. enterica serovar Typhimurium; set-up: scale not given: the % may be the effect or the level left; conditions: route intragastric; in short: as §6
Salmonella typhimurium [22] = test: Antimicrobial activity against Salmonella enterica serovar Typhimurium ATCC 14028 infected in BALB/c mouse assessed as reduction of spleen bacterial load at 2.5 mg/kg, administered intragastrically after 24 hrs of post infection qd for 4 days measured on day 5 relative to control; assay type: functional, Salmonella enterica subsp. enterica serovar Typhimurium; set-up: scale not given: the % may be the effect or the level left; conditions: route intragastric; in short: as §6
Salmonella typhimurium [23] = test: Antimicrobial activity against Salmonella enterica serovar Typhimurium ATCC 14028 infected in BALB/c mouse assessed as reduction of spleen bacterial load at 5 mg/kg, administered intragastrically after 24 hrs of post infection qd for 4 days measured on day 5 relative to control; assay type: functional, Salmonella enterica subsp. enterica serovar Typhimurium; set-up: scale not given: the % may be the effect or the level left; conditions: route intragastric; in short: as §6
RAW264.7 [24] = test: Induction of autophagy in mouse RAW264.7 cells assessed as increase of LC3 punctum formation at 1 uM by immunofluorescence microscopic analysis; assay type: functional, cell-based; in short: as §2
RAW264.7 [25] = test: Induction of autophagy in mouse RAW264.7 cells assessed as LC3-positive puncta with diameter greater than 1 uM in cytoplasm at 1 uM by immunofluorescence microscopic analysis; assay type: functional, cell-based; in short: as §2
RAW264.7 [26] = test: Cytotoxicity against mouse RAW264.7 cells assessed as cell viability at 1 uM after 24 hrs by MTT assay; assay type: cell-based; conditions: raw264.7, 24 h
RAW264.7 [27] = test: Cytotoxicity against mouse RAW264.7 cells assessed as cell viability after 24 hrs by MTT assay; assay type: cell-based; conditions: RAW264.7, 24 h
Salmonella typhimurium [28] = test: Antimicrobial activity against Salmonella enterica serovar Typhimurium ATCC 14028 infected in mouse RAW264.7 cells assessed as colocalization of organism with autophagosomes at 1 uM after 1 hr by immunofluorescence microscopic analysis relative to control; assay type: functional, Salmonella enterica subsp. enterica serovar Typhimurium; in short: as §2
Salmonella typhimurium [29] = test: Antimicrobial activity against Salmonella enterica serovar Typhimurium ATCC 14028 infected in BALB/c mouse assessed as increase of host survival days at 2.5 mg/kg, po administered after 24 hrs of post infection qd relative to control

NCC(=O)Nc1ccc(-n2nc(C(F)(F)F)cc2-c2ccc3c(ccc4ccccc43)c2)cc1 [AR-12]
Activity (Salmonella typhimurium [1]): 25%
Activity (Salmonella typhimurium [2]): 82%
Activity (Salmonella typhimurium [3]): Active
Activity (Salmonella typhimurium [4]): 90%
IC50 (Salmonella typhimurium [5]): 0.2 µM
Activity (RAW264.7 [6]): Non-toxic
Activity (Salmonella typhimurium [7]): Active
Activity (Salmonella typhimurium [8]): Active
Activity (Salmonella typhimurium [9]): inactive
Activity (Salmonella typhimurium [10]): inactive
Activity (Salmonella typhimurium [11]): Active
Activity (Salmonella typhimurium [12]): Active
Activity (Salmonella typhimurium [13]): 83%
Activity (Salmonella typhimurium [14]): 43%
inhibition [15]: Dose-dependent effect
inhibition [16]: Dose-dependent effect
inhibition [17]: Active
Activity (Salmonella typhimurium [18]): Active
Activity (Salmonella typhimurium [19]): inactive
Activity (Salmonella typhimurium [20]): 99%
Activity (Salmonella typhimurium [21]): 96%
Activity (Salmonella typhimurium [22]): 98%
Activity (Salmonella typhimurium [23]): 90%
Activity (RAW264.7 [24]): Active
Activity (RAW264.7 [25]): Active
Activity (RAW264.7 [26]): Non-toxic
IC50 (RAW264.7 [27]): > 10 µM
Activity (Salmonella typhimurium [28]): 21.2%
Survival (Salmonella typhimurium [29]): 8.1 days
